According to publication PMC7597899 (Chemical Science, 2020):

experiment: Acidity; type: physicochemical; settings: aqueous 0.15 M KCl, with or without methanol cosolvent
In short: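 Potentiometric titrations in 0.15 M KCl, titrated with 0.5 M HCl and KOH over pH 2.0–12.0. Samples were ≤0.5 mg and run in triplicate. Standard deviation came from fitting all three replicates. For water-insoluble compounds, methanol was added and the apparent psKa was extrapolated to aqueous pKa by the Yasuda–Shedlovsky procedure.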

Row | pKa | Structure (SMILES)
1 | 6.34 | CONC(=O)c1nc2ccccc2s1 [Compound 4a, O-methyl benzothiazole-2-hydroxamic acid]
2 | 7.44 | CONC(=O)c1nsc2ccccc12 [Compound 3a, O-Methyl 1,2-benzisothiazole-3-hydroxamic acid]
3 | 8.43 | CONC(=O)c1n[nH]c2ccccc12 [Compound 1a, O-methyl indazole-3-hydroxamic acid]
4 | 7.21 | CONC(=O)c1nc2ccccc2[nH]1 [Compound 2a, O-methyl benzimidazole-2-hydroxamic acid]
